{"source": "ChEMBL document CHEMBL5678802", "about": "“Small-molecule p21-activated kinase inhibitor PF-3758309 is a potent inhibitor of oncogenic signaling and tumor growth” (Proc Natl Acad Sci U S A, 2010)", "key": {"HT-29": {"system": "HT-29", "assay": "Antiproliferative activity against human HT-29 cells assessed as inhibition of cell proliferation incubated for 3 days by CellTiter-Glo Luminescent Cell Viability Assay", "type": "functional, cell-based", "conditions": "HT-29, 72 h", "summary_of_the_method": "(§1)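 Cancer cell lines seeded in 384-well plates on day 1; compound added on day 2 and left for 3 days. On day 5 all medium was aspirated, and viable cells were quantified by CellTiter-Glo luminescence, which measures cellular ATP. Dose-dependent effects on proliferation were determined.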"}, "SW-620": {"system": "SW-620", "assay": "Antiproliferative activity against human SW620 cells assessed as inhibition of cell proliferation incubated for 3 days by CellTiter-Glo Luminescent Cell Viability Assay", "type": "functional, cell-based", "conditions": "SW-620, 72 h", "summary_of_the_method": "(§2)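 Cells of each line were plated in 384-well plates on day 1 and exposed to compound from day 2 for 3 days. On day 5 all medium was aspirated. Viable cell number was read by CellTiter-Glo luminescence, which quantifies cellular ATP.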"}, "HCT-15": {"system": "HCT-15", "assay": "Antiproliferative activity against human HCT-15 cells assessed as inhibition of cell proliferation incubated for 3 days by CellTiter-Glo Luminescent Cell Viability Assay", "type": "functional, cell-based", "conditions": "HCT-15, 72 h", "summary_of_the_method": "as §1"}, "SK-MES-1": {"system": "SK-MES-1", "assay": "Antiproliferative activity against human SK-MES-1 cells assessed as inhibition of cell proliferation incubated for 3 days by CellTiter-Glo Luminescent Cell Viability Assay", "type": "functional, cell-based", "conditions": "SK-MES-1, 72 h", "summary_of_the_method": "as §2"}, "NCI-H1838": {"system": "NCI-H1838", "assay": "Antiproliferative activity against human NCI-H1838 cells assessed as inhibition of cell proliferation incubated for 3 days by CellTiter-Glo Luminescent Cell Viability Assay", "type": "functional, cell-based", "conditions": "NCI-H1838, 72 h", "summary_of_the_method": "as §2"}, "NCI-H358 [1]": {"system": "NCI-H358", "assay": "Antiproliferative activity against human NCI-H358 cells assessed as inhibition of cell proliferation incubated for 3 days by CellTiter-Glo Luminescent Cell Viability Assay", "type": "functional, cell-based", "conditions": "NCI-H358, 72 h", "summary_of_the_method": "as §2"}, "NCI-H647": {"system": "NCI-H647", "assay": "Antiproliferative activity against human NCI-H647 cells assessed as inhibition of cell proliferation incubated for 3 days by CellTiter-Glo Luminescent Cell Viability Assay", "type": "functional, cell-based", "conditions": "NCI-H647, 72 h", "summary_of_the_method": "as §2"}, "PSN1": {"system": "PSN1", "assay": "Antiproliferative activity against human PSN1 cells assessed as inhibition of cell proliferation incubated for 3 days by CellTiter-Glo Luminescent Cell Viability Assay", "type": "functional, cell-based", "conditions": "PSN1, 72 h", "summary_of_the_method": "as §2"}, "PaTu 8988t": {"system": "PaTu 8988t", "assay": "Antiproliferative activity against human PaTu 8988t cells assessed as inhibition of cell proliferation incubated for 3 days by CellTiter-Glo Luminescent cell viability assay", "type": "functional, cell-based", "conditions": "72 h", "summary_of_the_method": "as §2"}, "HuP-T3": {"system": "HuP-T3", "assay": "Antiproliferative activity against human HuP-T3 cells assessed as inhibition of cell proliferation incubated for 3 days by CellTiter-Glo Luminescent Cell Viability Assay", "type": "functional, cell-based", "conditions": "HuP-T3, 72 h", "summary_of_the_method": "as §1"}, "[2]": {"assay": "Antiproliferative activity against human PaTu 8988s cells assessed as inhibition of cell proliferation incubated for 3 days by CellTiter-Glo Luminescent Cell Viability Assay", "type": "functional, cell-based", "conditions": "72 h", "summary_of_the_method": "as §2"}, "[3]": {"assay": "Antiproliferative activity against human Hs 700T cells assessed as inhibition of cell proliferation incubated for 3 days by CellTiter-Glo Luminescent Cell Viability Assay", "type": "functional, cell-based", "conditions": "72 h", "summary_of_the_method": "as §1"}, "COLO 205": {"system": "COLO 205", "assay": "Inhibition of anchorage independent cell growth in human COLO 205 cells incubated for 6 days by Alamar blue reagent based fluorescence plate reader analysis", "type": "functional", "conditions": "COLO 205, 144 h", "summary_of_the_method": "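Soft-agar colony formation: bottom layer 0.5% agar (2× DMEM with 1% agarose, 1:1), top layer 0.35% agar holding 4,000 cells; layers set 20–30 min at room temperature, then 1× DMEM containing compound added on top. Incubated 6 days; Alamar blue added and fluorescence read at 540 nm.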"}, "HCC4006": {"system": "HCC4006", "assay": "Inhibition of anchorage independent cell growth in human HCC4006 cells incubated for 6 days by Alamar blue reagent based fluorescence plate reader analysis", "type": "functional", "conditions": "HCC4006, 144 h"}, "NCI-H1355": {"system": "NCI-H1355", "assay": "Inhibition of anchorage independent cell growth in human NCI-H1355 cells incubated for 6 days by Alamar blue reagent based fluorescence plate reader analysis", "type": "functional", "conditions": "NCI-H1355, 144 h"}, "NCI-H358 [4]": {"system": "NCI-H358", "assay": "Inhibition of anchorage independent cell growth in human NCI-H358 cells incubated for 6 days by Alamar blue reagent based fluorescence plate reader analysis", "type": "functional", "conditions": "NCI-H358, 144 h"}, "SK-BR-3": {"system": "SK-BR-3", "assay": "Antiproliferative activity against human SK-BR-3 cells assessed as inhibition of cell proliferation incubated for 3 days by CellTiter-Glo Luminescent Cell Viability Assay", "type": "functional, cell-based", "conditions": "SK-BR-3, 72 h", "summary_of_the_method": "as §2"}, "HCT-116 [5]": {"system": "HCT-116", "assay": "Antitumor activity against human HCT-116 cells xenografted in nude mouse assessed as unbound drug concentration for inhibition of tumor growth at 0.12 to 3.3 mg/kg administered via pump for 9 days", "type": "functional", "conditions": "dose 0.12-3.3 mg/kg; time 9 day"}, "[6]": {"assay": "Cytotoxicity against primary hepatocyte (unknown origin) assessed as inhibition of cell proliferation incubated for 3 days by CellTiter-Glo Luminescent Cell Viability Assay", "type": "toxicity, cell-based", "conditions": "primary hepatocytes"}, "[7]": {"molecular_target": "AMP-activated protein kinase (AMPK) alpha-1/beta-1/gamma-1 (Homo sapiens, UniProt P54619+Q13131+Q9Y478)", "sequence (P54619 whole entry)": "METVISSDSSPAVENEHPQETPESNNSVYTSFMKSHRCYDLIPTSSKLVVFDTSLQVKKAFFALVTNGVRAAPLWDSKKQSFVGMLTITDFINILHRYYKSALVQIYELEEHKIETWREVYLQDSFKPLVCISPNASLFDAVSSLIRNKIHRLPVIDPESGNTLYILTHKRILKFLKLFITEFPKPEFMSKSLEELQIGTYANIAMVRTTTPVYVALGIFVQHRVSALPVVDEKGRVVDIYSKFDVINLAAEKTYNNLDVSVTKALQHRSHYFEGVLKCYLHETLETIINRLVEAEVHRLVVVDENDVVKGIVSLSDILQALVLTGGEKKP", "sequence (Q9Y478 whole entry)": "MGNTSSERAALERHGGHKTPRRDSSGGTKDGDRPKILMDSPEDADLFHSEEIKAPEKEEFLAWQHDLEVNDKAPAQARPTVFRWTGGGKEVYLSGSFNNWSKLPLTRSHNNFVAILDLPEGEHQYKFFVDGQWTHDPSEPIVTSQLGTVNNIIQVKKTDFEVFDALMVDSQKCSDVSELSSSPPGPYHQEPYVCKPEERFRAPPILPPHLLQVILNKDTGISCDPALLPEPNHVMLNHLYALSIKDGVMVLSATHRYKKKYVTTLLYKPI", "sequence (Q13131 whole entry)": "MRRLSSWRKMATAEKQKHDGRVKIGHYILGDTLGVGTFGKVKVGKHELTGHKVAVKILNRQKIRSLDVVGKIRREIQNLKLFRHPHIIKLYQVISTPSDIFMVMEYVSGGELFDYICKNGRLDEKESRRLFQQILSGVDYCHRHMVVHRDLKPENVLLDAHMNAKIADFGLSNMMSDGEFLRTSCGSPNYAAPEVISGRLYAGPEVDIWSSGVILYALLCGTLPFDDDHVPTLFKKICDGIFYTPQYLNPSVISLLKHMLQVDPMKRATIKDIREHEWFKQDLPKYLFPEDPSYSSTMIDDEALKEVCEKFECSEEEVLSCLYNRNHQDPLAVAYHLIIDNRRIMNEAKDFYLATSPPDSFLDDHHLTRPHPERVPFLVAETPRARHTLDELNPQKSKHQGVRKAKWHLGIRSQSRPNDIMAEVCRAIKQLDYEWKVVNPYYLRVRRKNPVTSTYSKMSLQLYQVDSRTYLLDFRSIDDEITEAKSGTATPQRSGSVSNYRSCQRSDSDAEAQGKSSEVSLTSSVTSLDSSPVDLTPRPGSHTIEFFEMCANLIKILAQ", "assay": "Inhibition of human AMPK alpha1/beta1/gamma1 assessed as inhibition constant in presence of ATP", "type": "protein-complex assay"}, "[8]": {"molecular_target": "Ribosomal protein S6 kinase alpha-3 (Homo sapiens, UniProt P51812)", "sequence (P51812 whole entry)": "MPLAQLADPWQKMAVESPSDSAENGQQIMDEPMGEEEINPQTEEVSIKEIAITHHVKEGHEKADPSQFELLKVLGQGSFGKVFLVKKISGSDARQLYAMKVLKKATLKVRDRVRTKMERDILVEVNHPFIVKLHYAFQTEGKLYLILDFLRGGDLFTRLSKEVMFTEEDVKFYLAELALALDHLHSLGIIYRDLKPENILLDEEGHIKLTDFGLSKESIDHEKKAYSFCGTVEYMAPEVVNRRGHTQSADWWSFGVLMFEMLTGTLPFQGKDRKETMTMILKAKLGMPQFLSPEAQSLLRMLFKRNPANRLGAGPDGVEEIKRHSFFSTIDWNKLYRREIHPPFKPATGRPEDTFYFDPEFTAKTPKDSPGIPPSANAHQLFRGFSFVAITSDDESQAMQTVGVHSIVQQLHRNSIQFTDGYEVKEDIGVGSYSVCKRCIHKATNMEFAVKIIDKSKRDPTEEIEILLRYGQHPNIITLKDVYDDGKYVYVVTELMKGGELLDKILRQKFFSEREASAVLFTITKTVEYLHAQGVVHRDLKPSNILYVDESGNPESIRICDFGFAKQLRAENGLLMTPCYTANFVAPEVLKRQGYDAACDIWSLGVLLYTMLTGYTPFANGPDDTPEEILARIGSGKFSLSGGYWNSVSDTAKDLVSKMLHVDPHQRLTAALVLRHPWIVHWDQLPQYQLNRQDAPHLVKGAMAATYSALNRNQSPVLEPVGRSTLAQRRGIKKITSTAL", "assay": "Inhibition of human RSK2 assessed as inhibition constant in presence of ATP"}, "[9]": {"molecular_target": "T1, Protein kinase C theta type (Homo sapiens, UniProt Q04759)", "T1 sequence (Q04759 whole entry)": "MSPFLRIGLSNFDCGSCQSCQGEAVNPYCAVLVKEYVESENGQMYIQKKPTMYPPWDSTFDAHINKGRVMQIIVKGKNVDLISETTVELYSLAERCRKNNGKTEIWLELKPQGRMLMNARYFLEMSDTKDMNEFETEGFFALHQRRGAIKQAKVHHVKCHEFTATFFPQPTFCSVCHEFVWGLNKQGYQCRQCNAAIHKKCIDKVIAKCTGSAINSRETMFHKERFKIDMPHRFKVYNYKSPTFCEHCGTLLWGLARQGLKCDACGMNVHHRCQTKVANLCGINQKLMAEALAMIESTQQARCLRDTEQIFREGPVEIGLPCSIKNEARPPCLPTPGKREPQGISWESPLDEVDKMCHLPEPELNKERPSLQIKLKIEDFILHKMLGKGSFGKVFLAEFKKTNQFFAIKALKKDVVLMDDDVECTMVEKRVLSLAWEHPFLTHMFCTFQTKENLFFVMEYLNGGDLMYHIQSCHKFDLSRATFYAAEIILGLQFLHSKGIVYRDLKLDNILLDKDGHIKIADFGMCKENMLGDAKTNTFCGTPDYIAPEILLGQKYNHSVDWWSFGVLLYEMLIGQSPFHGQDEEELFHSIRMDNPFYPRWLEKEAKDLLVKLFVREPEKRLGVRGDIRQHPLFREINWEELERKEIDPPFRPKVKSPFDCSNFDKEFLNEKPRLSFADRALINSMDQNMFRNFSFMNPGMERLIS", "assay": "Inhibition of human PKCtheta in presence of ATP"}, "[10]": {"molecular_target": "Tyrosine-protein kinase Yes (Homo sapiens, UniProt P07947)", "sequence (P07947 whole entry)": "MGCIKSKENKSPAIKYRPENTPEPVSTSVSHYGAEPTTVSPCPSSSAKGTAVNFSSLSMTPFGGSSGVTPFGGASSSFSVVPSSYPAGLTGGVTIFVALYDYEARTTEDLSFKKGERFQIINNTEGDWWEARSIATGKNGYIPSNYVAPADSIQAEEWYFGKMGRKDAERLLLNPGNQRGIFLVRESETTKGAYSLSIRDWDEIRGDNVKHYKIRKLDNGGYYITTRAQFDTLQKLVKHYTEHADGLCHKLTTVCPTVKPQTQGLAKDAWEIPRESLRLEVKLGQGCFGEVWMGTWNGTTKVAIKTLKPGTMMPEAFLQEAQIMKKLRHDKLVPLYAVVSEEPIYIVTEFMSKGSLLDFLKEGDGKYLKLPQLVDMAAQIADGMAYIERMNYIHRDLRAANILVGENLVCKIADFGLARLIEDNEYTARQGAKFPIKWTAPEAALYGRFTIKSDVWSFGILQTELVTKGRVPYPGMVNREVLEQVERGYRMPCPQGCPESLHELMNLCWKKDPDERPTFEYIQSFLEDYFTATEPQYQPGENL", "assay": "Inhibition of human YES1 in presence of ATP"}, "[11]": {"molecular_target": "T1, Protein kinase C theta type", "assay": "Inhibition of human PKCtheta in presence of ATP by cellular assay"}, "[12]": {"molecular_target": "Protein kinase C beta type (Homo sapiens, UniProt P05771)", "sequence (P05771 whole entry)": "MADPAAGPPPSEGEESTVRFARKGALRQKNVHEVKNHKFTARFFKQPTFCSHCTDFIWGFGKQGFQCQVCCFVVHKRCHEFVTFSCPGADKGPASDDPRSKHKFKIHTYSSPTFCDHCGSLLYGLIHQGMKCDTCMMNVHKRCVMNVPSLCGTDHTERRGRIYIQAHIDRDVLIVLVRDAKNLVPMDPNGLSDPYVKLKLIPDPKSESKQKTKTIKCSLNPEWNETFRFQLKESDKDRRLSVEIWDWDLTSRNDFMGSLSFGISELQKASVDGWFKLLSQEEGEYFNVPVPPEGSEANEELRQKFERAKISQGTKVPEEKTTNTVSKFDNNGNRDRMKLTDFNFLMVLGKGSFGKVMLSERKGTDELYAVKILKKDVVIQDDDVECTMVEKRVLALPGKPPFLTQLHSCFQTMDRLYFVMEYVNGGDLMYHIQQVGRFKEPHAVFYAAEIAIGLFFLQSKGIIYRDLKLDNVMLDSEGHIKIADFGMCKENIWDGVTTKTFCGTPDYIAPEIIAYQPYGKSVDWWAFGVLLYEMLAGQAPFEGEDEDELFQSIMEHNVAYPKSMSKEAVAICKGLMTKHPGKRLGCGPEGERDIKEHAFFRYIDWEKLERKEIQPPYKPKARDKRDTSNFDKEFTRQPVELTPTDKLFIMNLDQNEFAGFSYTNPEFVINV", "assay": "Inhibition of human PKCbeta1 in presence of ATP by cellular assay"}, "[13]": {"molecular_target": "RAC-gamma serine/threonine-protein kinase (Homo sapiens, UniProt Q9Y243)", "sequence (Q9Y243 whole entry)": "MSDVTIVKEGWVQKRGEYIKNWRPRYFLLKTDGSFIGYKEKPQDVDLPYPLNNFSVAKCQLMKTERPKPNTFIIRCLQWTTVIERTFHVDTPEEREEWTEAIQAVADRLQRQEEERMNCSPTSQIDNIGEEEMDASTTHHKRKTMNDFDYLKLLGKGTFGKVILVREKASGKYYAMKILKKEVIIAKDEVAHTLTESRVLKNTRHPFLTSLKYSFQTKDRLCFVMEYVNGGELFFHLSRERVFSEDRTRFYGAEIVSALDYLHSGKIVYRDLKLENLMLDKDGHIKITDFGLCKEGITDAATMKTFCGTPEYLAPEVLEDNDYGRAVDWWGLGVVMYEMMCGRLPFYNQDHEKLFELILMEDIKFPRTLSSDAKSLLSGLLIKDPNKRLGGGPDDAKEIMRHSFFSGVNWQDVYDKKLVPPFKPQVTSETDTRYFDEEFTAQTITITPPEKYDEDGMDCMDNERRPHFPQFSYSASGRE", "assay": "Inhibition of human AKT3 in presence of ATP by cellular assay"}, "MDA-MB-231": {"system": "MDA-MB-231", "assay": "Antitumor activity against human MDA-MB-231 cells xenografted in nude mouse assessed as tumor growth inhibition at 20 mg/kg, po administered once daily for 9 to 18 days relative to control", "type": "functional", "conditions": "time 9-18 day, read-out: TGI"}, "HCT-116 [14]": {"system": "HCT-116", "assay": "Antitumor activity against human HCT-116 cells xenografted in nude mouse assessed as inhibition of [3H]FLT uptake at 15 mg/kg, po administered twice a day for 6 days and measured after 2 hrs post [3H]FLT administration by scintillation counter analysis relative to control", "type": "functional", "conditions": "HCT-116, 144 h, time 6 day", "summary_of_the_method": "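HCT116 xenograft mice (tumors 300–350 mm3, n = 5 per group) received oral vehicle or compound, with harvests on days 2, 3 and 6. Isoflurane-anesthetized mice were given [3H]FLT (15 nCi/g, i.p.) 2 h before killing. Tumor and liver were weighed, solubilized and scintillation-counted. SUV = C/(ID/W), and uptake is reported as the tumor-to-liver SUV ratio.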"}, "HCT-116 [15]": {"system": "HCT-116", "assay": "Antitumor activity against human HCT-116 cells xenografted in nude mouse assessed as reduction in MEK1 phosphorylation at S221 residue at 15 to 150 mg/kg/day administered via pump for 18 hrs by Reverse-Phase protein array analysis", "type": "functional, organism-based", "conditions": "dose 15-150 mg/kg/day"}}, "note": "The source made the active and inactive calls. The rule behind the calls is not given here."}
{"molecule": "Cc1nc(Nc2n[nH]c3c2CN(C(=O)N[C@H](CN(C)C)c2ccccc2)C3(C)C)c2sccc2n1", "note": "[PF-03758309]", "values": [{"measurement": "IC50", "setting": "HT-29", "value": 4.3, "unit": "nM"}, {"measurement": "IC50", "setting": "SW-620", "value": 5.7, "unit": "nM"}, {"measurement": "IC50", "setting": "HCT-15", "value": 10000, "unit": "nM"}, {"measurement": "IC50", "setting": "SK-MES-1", "value": 3.2, "unit": "nM"}, {"measurement": "IC50", "setting": "NCI-H1838", "value": 5.5, "unit": "nM"}, {"measurement": "IC50", "setting": "NCI-H358 [1]", "value": 11, "unit": "nM"}, {"measurement": "IC50", "setting": "NCI-H647", "value": 36, "unit": "nM"}, {"measurement": "IC50", "setting": "PSN1", "value": 34, "unit": "nM"}, {"measurement": "IC50", "setting": "PaTu 8988t", "value": 73, "unit": "nM"}, {"measurement": "IC50", "setting": "HuP-T3", "value": 280, "unit": "nM"}, {"measurement": "IC50", "setting": "[2]", "value": 738, "unit": "nM"}, {"measurement": "IC50", "setting": "[3]", "value": 2380, "unit": "nM"}, {"measurement": "IC50", "setting": "COLO 205", "value": 140, "unit": "nM"}, {"measurement": "IC50", "setting": "HCC4006", "value": 3.79, "unit": "nM"}, {"measurement": "IC50", "setting": "NCI-H1355", "value": 14.2, "unit": "nM"}, {"measurement": "IC50", "setting": "NCI-H358 [4]", "value": 7.7, "unit": "nM"}, {"measurement": "IC50", "setting": "SK-BR-3", "value": 132, "unit": "nM"}, {"measurement": "fIC50", "setting": "HCT-116 [5]", "value": 0.4, "unit": "nM"}, {"measurement": "IC50 at 3 days", "setting": "[6]", "value": "> 1000", "unit": "nM"}, {"measurement": "Ki", "setting": "[7]", "value": 5, "unit": "nM"}, {"measurement": "Ki", "setting": "[8]", "value": 5, "unit": "nM"}, {"measurement": "IC50", "setting": "[9]", "value": 28, "unit": "nM"}, {"measurement": "IC50", "setting": "[10]", "value": 47, "unit": "nM"}, {"measurement": "IC50", "setting": "[11]", "value": 568, "unit": "nM"}, {"measurement": "IC50", "setting": "[12]", "value": 2490, "unit": "nM"}, {"measurement": "IC50", "setting": "[13]", "value": 3600, "unit": "nM"}, {"measurement": "inhibition in vivo at 20 mg/kg", "setting": "MDA-MB-231", "value": 89, "unit": "%"}, {"measurement": "inhibition in vivo at 15 mg/kg", "setting": "HCT-116 [14]", "value": 32.5, "unit": "%"}, {"measurement": "Activity", "setting": "HCT-116 [15]", "value": "Active"}]}
